# Reference: ChEMBL document CHEMBL1156597, “Structure-activity relationship of kahalalide F synthetic analogues” (J Med Chem, 2008)
# Assays:
# [1] = test system: K562; test: Cytotoxicity against human K562 cells after 48 hrs by SRB assay; type: functional; conditions: K562, 48 h, read-out: LC50 (the source's name)
# In short: (§1)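 Cells grown in RPMI 1640 with 10% FBS and penicillin/streptomycin at 37 °C and 5% CO₂, trypsinized, then seeded at 5 × 10³/well. After 18 h drug-free attachment, samples in DMSO/EtOH/PBS (0.5:0.5:99) were added for 48 h continuous exposure. Cells were fixed with cold TCA (1 h, 4 °C) and stained with SRB (10 min). Tris-solubilized stain read at 490 nm. Triplicate wells, mean ± SD; GI₅₀ derived.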
# [2] = test system: HT-29; test: Cytotoxicity against human HT29 cells after 48 hrs by SRB assay; type: functional, cell-based; conditions: Homo sapiens, HT-29, 48 h; for CC50: read-out: LC50 (the source's name); in short: as §1
# [3] = test system: HeLa; test: Cytotoxicity against human HeLa cells after 48 hrs by SRB assay; type: functional; conditions: for CC50: read-out: LC50 (the source's name); in short: as §1
# [4] = Cytotoxicity against human IGROV cells after 48 hrs by SRB assay; type: functional; conditions: read-out: LC50 (the source's name); in short: as §1
# [5] = Cytotoxicity against human HeLa-APL cells after 48 hrs by SRB assay; type: functional; in short: as §1
# [6] = test system: DU-145; test: Cytotoxicity against human DU145 cells after 48 hrs by SRB assay; type: functional, cell-based; conditions: Homo sapiens, DU-145, 48 h; for GI50: read-out: GI50; for CC50: read-out: LC50 (the source's name); in short: as §1
# [7] = test system: SK-MEL-28; test: Cytotoxicity against human SK-MEL-28 cells after 48 hrs by SRB assay; type: functional, cell-based; conditions: Homo sapiens, SK-MEL-28, 48 h; for CC50: read-out: LC50 (the source's name); for GI50: read-out: GI50; in short: as §1
# [8] = test system: A549; test: Cytotoxicity against human A549 cells after 48 hrs by SRB assay; type: functional, cell-based; conditions: Homo sapiens, A549, 48 h; in short: as §1
# [9] = test system: PANC-1; test: Cytotoxicity against human PANC1 cells after 48 hrs by SRB assay; type: functional; conditions: PANC-1, 48 h; for CC50: read-out: LC50 (the source's name); in short: as §1
# [10] = test system: LoVo; test: Cytotoxicity against human doxorubicin resistant LoVo cells after 48 hrs by SRB assay; type: functional; conditions: for CC50: read-out: LC50 (the source's name); in short: as §1
# [11] = test system: LoVo; test: Cytotoxicity against human LoVo cells after 48 hrs by SRB assay; type: functional; conditions: for CC50: read-out: LC50 (the source's name)
# [12] = Cytotoxicity against human IGROV-ET cells after 48 hrs by SRB assay; type: functional; conditions: for CC50: read-out: LC50 (the source's name); in short: as §1
# [13] = test system: SK-BR-3; test: Cytotoxicity against human SKBR3 cells after 48 hrs by SRB assay; type: functional; conditions: SK-BR-3, 48 h; in short: as §1
Compound,CC50 [1],CC50 [2],GI50 [3],TGI [3],CC50 [3],CC50 [4],LC50 (concentration giving 50% net cell kill) [5],TGI [6],GI50 [6],CC50 [6],CC50 [7],LC50 [8],GI50 [9],TGI [9],CC50 [9],CC50 [10],GI50 [11],TGI [11],CC50 [11],CC50 [12],also measured
C/C=C1\NC(=O)[C@H](Cc2ccccc2)NC(=O)[C@@H](C(C)C)NC(=O)[C@@H]([C@H](C)CC)NC(=O)[C@H](N)[C@H](C)OC(=O)[C@H](C(C)C)NC1=O,8320 nM,10300 nM,740 nM,5420 nM,3130 nM,2710 nM,3580 nM,6000 nM,5100 nM,3310 nM,3870 nM,3580 nM,4350 nM,9720 nM,5520 nM,9860 nM,14900 nM,16900 nM,9830 nM,2280 nM,TGI [12]: 5580 nM; GI50 ([12]; read-out: GI50): 4400 nM
C/C=C1\NC(=O)[C@H](Cc2ccccc2)NC(=O)[C@@H](C(C)C)NC(=O)[C@@H]([C@H](C)CC)NC(=O)[C@H](NC(=O)[C@H](NC(=O)[C@H](CCCN)NC(=O)[C@H]2CCCN2C(=O)[C@H](NC(=O)[C@@H](NC(=O)[C@@H](NC(=O)[C@@H](C)NC(=O)CCCC(C)C)[C@@H](C)O)C(C)C)C(C)C)[C@H](C)CC)[C@H](C)OC(=O)[C@H](C(C)C)NC1=O,3310 nM,3340 nM,1030 nM,998 nM,963 nM,828 nM,1180 nM,1480 nM,1810 nM,1200 nM,1470 nM,1400 nM,1660 nM,1900 nM,2180 nM,1850 nM,1980 nM,2260 nM,2220 nM,714 nM,GI50 [2]: 3030 nM; TGI [2]: 3180 nM; GI50 [5]: 1680 nM; TGI [5]: 1420 nM; TGI [7]: 1700 nM; GI50 [7]: 1990 nM; TGI [8]: 1430 nM; GI50 ([8]; read-out: GI50): 1460 nM; GI50 [10]: 800 nM; TGI [10]: 1270 nM
C/C=C1\NC(=O)[C@H](Cc2ccccc2)NC(=O)[C@H](C(C)C)NC(=O)[C@@H]([C@H](C)CC)NC(=O)[C@H](NC(=O)[C@H](NC(=O)[C@H](CCCN)NC(=O)[C@H]2CCCN2C(=O)[C@H](NC(=O)[C@@H](NC(=O)[C@@H](NC(=O)[C@H](NC(=O)CCCC(C)C)C(C)C)[C@@H](C)O)C(C)C)C(C)C)[C@H](C)CC)[C@H](C)OC(=O)[C@H](C(C)C)NC1=O,4270 nM,5260 nM,–,–,1610 nM,1390 nM,1840 nM,–,–,1700 nM,1990 nM,1830 nM,1680 nM,4980 nM,2830 nM,5060 nM,5490 nM,8660 nM,5040 nM,1170 nM,TGI [12]: 2860 nM; GI50 ([12]; read-out: GI50): 1220 nM
C/C=C1\NC(=O)[C@H](Cc2ccccc2)NC(=O)[C@@H](C(C)C)NC(=O)[C@@H]([C@H](C)CC)NC(=O)[C@H](NC(=O)[C@H](NC(=O)[C@H](CCCN)NC(=O)[C@H]2CCCN2C(=O)[C@H](NC(=O)[C@@H](NC(=O)[C@@H](NC(=O)[C@@H](CCC(N)=O)NC(=O)CCCC(C)C)[C@@H](C)O)C(C)C)C(C)C)[C@H](C)CC)[C@H](C)OC(=O)[C@H](C(C)C)NC1=O,2790 nM,2870 nM,452 nM,649 nM,915 nM,743 nM,1800 nM,1390 nM,1460 nM,1320 nM,1230 nM,664 nM,168 nM,222 nM,361 nM,1670 nM,1460 nM,1800 nM,2220 nM,653 nM,GI50 [2]: 2300 nM; TGI [2]: 2560 nM; GI50 [5]: 2420 nM; TGI [5]: 3200 nM; TGI [7]: 1280 nM; GI50 [7]: 1340 nM; GI50 [8]: 350 nM; GI50 ([8]; read-out: GI50): 234 nM; GI50 [10]: 610 nM; TGI [10]: 1080 nM; GI50 [12]: 947 nM; GI50 ([12]; read-out: GI50): 1330 nM
C/C=C1\NC(=O)[C@H](Cc2ccccc2)NC(=O)[C@@H](C(C)C)NC(=O)[C@@H]([C@H](C)CC)NC(=O)[C@H](NC(=O)[C@H](NC(=O)[C@H](CCCN)NC(=O)[C@H]2CCCN2C(=O)[C@H](NC(=O)[C@@H](NC(=O)[C@@H](NC(=O)[C@H](NC(=O)CC(C)C)C(C)C)[C@@H](C)O)C(C)C)C(C)C)[C@H](C)CC)[C@H](C)OC(=O)[C@H](C(C)C)NC1=O,3810 nM,3140 nM,2090 nM,2090 nM,1630 nM,848 nM,1690 nM,1860 nM,2070 nM,1660 nM,1330 nM,1710 nM,–,–,2880 nM,1880 nM,1630 nM,1990 nM,2420 nM,708 nM,GI50 [2]: 2980 nM; TGI [2]: 3060 nM; GI50 [5]: 2330 nM; TGI [5]: 2000 nM; TGI [7]: 1620 nM; GI50 [7]: 1980 nM; TGI [8]: 1700 nM; GI50 ([8]; read-out: GI50): 1680 nM; GI50 [10]: 882 nM; TGI [10]: 1390 nM
CC[C@@H](C)[C@@H](NC(=O)[C@H](CCCN)NC(=O)[C@H]1CCCN1C(=O)[C@H](NC(=O)[C@@H](NC(=O)[C@@H](NC(=O)[C@H](NC(=O)CCCC(C)C)C(C)C)[C@@H](C)O)C(C)C)C(C)C)C(=O)N[C@H]1C(=O)N[C@H]([C@H](C)CC)C(=O)N[C@H](C(C)C)C(=O)N[C@@H](Cc2ccccc2)C(=O)N[C@H](CC)C(=O)N[C@@H](C(C)C)C(=O)O[C@H]1C,2730 nM,3210 nM,–,–,1600 nM,963 nM,1840 nM,3040 nM,3260 nM,1700 nM,1980 nM,1830 nM,4090 nM,4980 nM,2830 nM,2280 nM,2630 nM,2740 nM,2830 nM,748 nM,GI50 [2]: 3660 nM; TGI [2]: 3410 nM; TGI [7]: 3360 nM; GI50 [7]: 3100 nM; TGI [8]: 3020 nM; GI50 ([8]; read-out: GI50): 3230 nM; GI50 [10]: 1760 nM; TGI [10]: 2000 nM
C/C=C1\NC(=O)[C@H](Cc2ccccc2)NC(=O)[C@@H](C(C)C)NC(=O)[C@@H]([C@H](C)CC)NC(=O)[C@H](NC(=O)[C@H](NC(=O)[C@H](CCCN)NC(=O)[C@H]2CCCN2C(=O)[C@H](NC(=O)[C@@H](NC(=O)[C@@H](NC(=O)[C@H](N)C(C)C)[C@@H](C)O)C(C)C)C(C)C)[C@H](C)CC)[C@H](C)OC(=O)[C@H](C(C)C)NC1=O,4610 nM,5680 nM,–,–,1740 nM,1500 nM,1990 nM,–,–,1840 nM,4140 nM,1980 nM,5490 nM,5390 nM,3060 nM,5470 nM,9460 nM,9360 nM,5450 nM,1260 nM,TGI [12]: 3100 nM; GI50 ([12]; read-out: GI50): 4010 nM
CC[C@@H](C)[C@@H](NC(=O)[C@H](CCCN)NC(=O)[C@H]1CCCN1C(=O)[C@H](NC(=O)[C@@H](NC(=O)[C@@H](NC(=O)[C@H](NC(=O)CCCC(C)C)C(C)C)[C@@H](C)O)C(C)C)C(C)C)C(=O)N[C@H]1C(=O)N[C@H]([C@H](C)CC)C(=O)N[C@H](C(C)C)C(=O)N[C@@H](Cc2ccccc2)C(=O)N/C(=C\c2ccccc2)C(=O)N[C@@H](C(C)C)C(=O)O[C@H]1C,–,5220 nM,1500 nM,1180 nM,936 nM,559 nM,704 nM,1120 nM,1390 nM,893 nM,1390 nM,1110 nM,4540 nM,4450 nM,2140 nM,–,836 nM,1420 nM,1890 nM,629 nM,GI50 [2]: 5130 nM; TGI [2]: 10100 nM; TGI [13]: 1150 nM; GI50 ([13]; read-out: GI50): 601 nM; CC50 ([13]; read-out: LC50 (the source's name)): 806 nM
